Results on four compounds are retold here after ChEMBL document CHEMBL3244404, “Effect of sulfur substitution for the noncarbonyl oxygen in hemicholinium-3 and acetyl-seco-hemicholinium-3. Synthesis, biological activity, and structure-toxicity relationships” (J Med Chem, 1977).

Holding throughout (conditions): in vivo
The nature of data set [1]: Toxicity in ip dosed CD-1 mouse assessed as mortality in presence of 0.2 mg/kg, ip neostigmine. It counts as organism-based. More on the design: dose 0.2 mg/kg, route intraperitoneal.
The subject of data set [2] is Mus musculus. Kind of data set: Toxicity in ip dosed CD-1 mouse assessed as exophthalmos. It counts as organism-based. A digest of the protocol:
(§1)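 Compounds dissolved in normal saline (0.9% NaCl) and injected ip into mice. Signs were recorded as they appeared after dosing. Animals that died were autopsied immediately, with lungs and peritoneal cavity examined for excess fluid and heart and small intestine observed.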

Data set [3] relates to Mus musculus. Kind of data set: Toxicity in ip dosed CD-1 mouse assessed as clonic convulsions. Type of data set: organism-based. The method, boiled down:
as §1

The subject of data set [4] is Mus musculus. The data set can be described thus: Toxicity in ip dosed CD-1 mouse assessed as loss of righting response. Type of data set: organism-based. The method, boiled down: as §1
Data set [5] relates to Mus musculus. Kind of data set: Toxicity in ip dosed CD-1 mouse assessed as excess fluids in lungs and peritoneal cavity. It counts as organism-based. A digest of the protocol: as §1
Data set [6] in a line: Toxicity in ip dosed CD-1 mouse assessed as mortality in presence of 20 mg/kg, ip choline. Also on record: dose 20 mg/kg, route intraperitoneal. It counts as organism-based.
Data set [7] has as its system Mus musculus. Kind of data set: Toxicity in ip dosed CD-1 mouse assessed as mild to moderate ataxia. It counts as organism-based. A digest of the protocol: as §1
Data set [8] concerns Mus musculus. Kind of data set: Toxicity in ip dosed CD-1 mouse assessed as respiratory difficulties. It counts as organism-based. The method, boiled down:
as §1

Data set [9] has as its system Mus musculus. The data set can be described thus: Toxicity in ip dosed CD-1 mouse assessed as increase in peristalsis of the small intestine. It counts as organism-based. A digest of the protocol: as §1
The test system of data set [10] is Mus musculus. Kind of data set: Toxicity in ip dosed CD-1 mouse assessed as SLUD syndrome. It counts as organism-based. A digest of the protocol:
as §1

For data set [11], the system named is Mus musculus. The data set can be described thus: Toxicity in ip dosed CD-1 mouse assessed as cardiac contractions. It counts as organism-based. A digest of the protocol: as §1
Data set [12] deals with Mus musculus. Kind of data set: Ratio of HC-3 LD50 to compound LD50 in CD-1 mouse. It counts as ADME, organism-based. The method, boiled down:
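Mice received the compounds ip, dissolved in normal saline (0.9% NaCl). Deaths were scored to derive the ip LD50 in mg/kg with 95% confidence limits. Each LD50 was also expressed as a ratio to that of HC-3. Signs were recorded in the animals that died, and immediate autopsy examined the heart, intestine, lungs and peritoneal cavity.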

One may read the mortality as the percentage killed. With `C[N+]1(C)CCOC(O)(c2ccc(-c3ccc(C4(O)C[N+](C)(C)CCO4)cc3)cc2)C1.[Br-].[Br-]` (configuration not stated), the mortality in [1] stood at 90%; in [6], 15%. The Activity result is listed as “Toxic” in the data set on Mus musculus [2]; “Toxic” with Mus musculus [3]; “Toxic” with Mus musculus [4]; “Non-toxic” in the data set on Mus musculus [5]; “Toxic” in the data set on Mus musculus [7]; “Toxic” in the data set with Mus musculus [8]. The Activity result is reported as “Toxic” in the data set with Mus musculus [9], “Toxic” in the data set on Mus musculus [10] and “Non-toxic” in the data set on Mus musculus [11].

Take `C[N+](C)(CCS)CC(=O)c1ccc(-c2ccc(C(=O)C[N+](C)(C)CCS)cc2)cc1.[Br-].[Br-]`: the values for the mortality in [1] and in data set [6] were 70% and 10%, respectively. The Activity result with Mus musculus [2] is “Toxic”; in the data set on Mus musculus [3], “Toxic”; in the data set on Mus musculus [4], “Toxic”; in the data set on Mus musculus [5] it was “Non-toxic”; with Mus musculus [7] it was “Toxic”; with Mus musculus [8], “Toxic”. The Activity result is given as “Toxic” in the data set with Mus musculus [9], “Toxic” in the data set on Mus musculus [10] and “Non-toxic” with Mus musculus [11]. For the same compound, the Ratio in the data set on Mus musculus [12] was 226.

For the compound `CC(=O)OCC[N+](C)(C)CC(=O)c1ccc(-c2ccc(C(=O)C[N+](C)(C)CCOC(C)=O)cc2)cc1.[Br-].[Br-]`, the mortality stood at 80% in data set [1] and 0% in data set [6]. Moreover, the Activity result with Mus musculus [2] is recorded as “Toxic”; with Mus musculus [3], “Toxic”; in the data set with Mus musculus [4], “Toxic”; with Mus musculus [5], “Non-toxic”; in the data set with Mus musculus [7], “Toxic”; in the data set on Mus musculus [8], “Toxic”. The Activity result with Mus musculus [9] is recorded as “Toxic”; with Mus musculus [10], “Toxic”; with Mus musculus [11] it was “Non-toxic”. In the data set on Mus musculus [12], the Ratio turned out to be 1.

In the case of `CC(=O)SCC[N+](C)(C)CC(=O)c1ccc(-c2ccc(C(=O)C[N+](C)(C)CCSC(C)=O)cc2)cc1.[Br-].[Br-]`, the mortality in data set [1] was 30%; in data set [6], 40%. For the same compound, the Activity result in the data set on Mus musculus [2] was “Toxic”; in the data set with Mus musculus [3], “Toxic”; in the data set on Mus musculus [4], “Toxic”; in the data set on Mus musculus [5], “Non-toxic”; in the data set on Mus musculus [7], “Toxic”; in the data set with Mus musculus [8], “Toxic”. Further, the Activity entry in the data set on Mus musculus [9] is given as “Toxic”; with Mus musculus [10] it was “Toxic”; in the data set with Mus musculus [11], “Non-toxic”. Besides, the Ratio in the data set on Mus musculus [12] worked out at 1.
